High-throughput results: PubChem BioAssay, several laboratories
The list is not random: actives were taken first. Their share in the collection is about 1.1%.
PDI turbidity: inhibitors of human protein disulfide isomerase; inhibition, % at 10 µM; P07237; AID 588391; PDI insulin aggregation turbidity, A650, 90 min; 350,000 tested, 0.052% active;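 active means mean inhibition across replicates of 30% or more, whatever share of single replicates reach that level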
Rin1-Abl PPI inh: inhibitors of human Rin1-Abl protein interaction. P00519+Q13671. TR-FRET Rin1/Abl binding, biochemical. inhibition, % at 7.35 µM. 360,000 tested, 0.4% active. AID 588664; in the data active means inhibition above about 5%, passing the limit was not always enough
ERAP1 inh: blocks human ERAP1 aminopeptidase activity; Q9NZ08; recombinant ERAP1, Leu-AMC fluorescence, 60 min; inhibition, % at 10.7 µM; 340,000 tested, 0.15% active; AID 652197;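 active means mean replicate inhibition of at least 30%, or all replicates individually reaching that 30% level; inactive means mean below 30% and not every replicate reaching it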
CAL PDZ FP-1: CAL PDZ (human) peptide binding inhibition; Q9HD26; purified CAL PDZ, TMR-peptide fluorescence polarization, 1 h; inhibition, % at 24.9 µM; 300,000 tested, 0.92% active; AID 602252;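 active means mean inhibition of at least 30% with at least half of replicates also reaching 30%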
ERp5 block: ERp5 (human) disulfide isomerase inhibition | ERp5 insulin aggregation, absorbance 650 nm, 90 min | 350,000 tested, 0.05% active | Q15084 | inhibition, % at 9.99 µM;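 active means mean replicate inhibition above about 25%, with every replicate also reaching it, limit read from the data, passing the limit was not always enough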
Target sequence (Q15084 whole entry, looked up): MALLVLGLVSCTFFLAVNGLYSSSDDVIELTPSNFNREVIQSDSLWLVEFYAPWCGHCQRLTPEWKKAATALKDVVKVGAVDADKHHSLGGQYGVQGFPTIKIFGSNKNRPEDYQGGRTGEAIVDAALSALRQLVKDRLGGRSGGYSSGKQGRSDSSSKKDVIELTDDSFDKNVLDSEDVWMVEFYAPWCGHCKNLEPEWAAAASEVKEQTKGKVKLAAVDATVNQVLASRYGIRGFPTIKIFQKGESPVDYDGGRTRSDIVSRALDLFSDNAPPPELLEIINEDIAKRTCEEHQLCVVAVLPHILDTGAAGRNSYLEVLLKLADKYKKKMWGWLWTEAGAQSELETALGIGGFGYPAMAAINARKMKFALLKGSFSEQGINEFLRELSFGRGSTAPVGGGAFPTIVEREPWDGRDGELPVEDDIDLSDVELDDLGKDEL
CAL PDZ FP-2: human CAL PDZ-peptide interaction inhibition; Q9HD26; purified CAL PDZ, TMR-peptide fluorescence polarization, 1 h; inhibition, % at 20 µM; 330,000 tested, 0.02% active; AID 504414;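 active means highest replicate inhibition of at least 40%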
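Assay system – tagged CAL PDZ protein CerCALP, purified · Timing – 1 h at RT · Compound – single point, 20 µM · Measured by – fluorescence polarization from S- and P-plane intensities, G-factor corrected · Evaluation – inhibition from polarization loss · Probe or stimulus – TMR reporter peptide T*-PRC34 · Buffer or medium – pH 7.4 phosphate-saline buffer, reducing agent, detergent, IgG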
A number is an active result.

Screening N=c1c(C(=O)NCC2CCCO2)cc2c(=O)n3ccccc3nc2n1C1CCCC1 (centres undefined) returned PDI turbidity inactive, Rin1-Abl PPI inh inactive, ERAP1 inh inactive, CAL PDZ FP-1 inactive, ERp5 block inactive and CAL PDZ FP-2 inactive.
Screening O=[N+]([O-])/C(C=Nc1ccccc1O)=C\Nc1ccccc1O returned PDI turbidity inactive, Rin1-Abl PPI inh inactive, ERAP1 inh inactive, CAL PDZ FP-1 35.1, ERp5 block inactive and CAL PDZ FP-2 inactive.
Screening O=c1c(O[C@@H]2O[C@H](CO)[C@@H](O)[C@H](O)[C@H]2O)c(-c2ccc(O)cc2)oc2cc(O)cc(O)c12 returned PDI turbidity 37.1, Rin1-Abl PPI inh inactive, CAL PDZ FP-1 inactive and CAL PDZ FP-2 inactive.
NNC(=O)c1cc(-c2ccc(O)cc2)nc2ccc(Br)cc12 was read as PDI turbidity 40, Rin1-Abl PPI inh inactive, ERAP1 inh inactive, CAL PDZ FP-1 inactive, ERp5 block inactive and CAL PDZ FP-2 inactive.
For O=c1c(O)c(-c2cc(O)c(O)c(O)c2)oc2cc(O)cc(O)c12 the results were PDI turbidity inactive, Rin1-Abl PPI inh 55.3, ERAP1 inh inactive, CAL PDZ FP-1 inactive, ERp5 block inactive and CAL PDZ FP-2 inactive.
Screening Cc1ccc(Nc2nc(-c3c(C)nc4ncccn34)cs2)cc1 returned PDI turbidity inactive, Rin1-Abl PPI inh inactive and CAL PDZ FP-2 inactive.
Screening O=C(NNC(=O)c1ccccc1[N+](=O)[O-])c1csc(N2CCOCC2)n1 returned PDI turbidity inactive, Rin1-Abl PPI inh inactive, ERAP1 inh inactive, CAL PDZ FP-1 49, ERp5 block inactive and CAL PDZ FP-2 inactive.
Screening C[C@@H]1CN([C@@H](C)CO)C(=O)Cc2cc(NC(=O)Nc3ccc4c(c3)OCO4)ccc2O[C@H]1CN(C)Cc1ccc(C(=O)O)cc1 returned ERAP1 inh inactive and ERp5 block inactive.
`CC1CCN(Cc2nnnn2CCCC(=O)NCCc2cnn(C)c2)CC1` gave PDI turbidity inactive, Rin1-Abl PPI inh inactive, ERAP1 inh inactive, CAL PDZ FP-1 113.2, ERp5 block inactive and CAL PDZ FP-2 inactive.
Cc1ccc(S(=O)(=O)c2cc3ccccc3nc2N)cc1 was read as PDI turbidity inactive, Rin1-Abl PPI inh inactive, ERAP1 inh inactive, CAL PDZ FP-1 39.5, ERp5 block inactive and CAL PDZ FP-2 inactive.
`Cc1cccn2c(=O)c3cc(C(=O)NCCc4ccccc4)c(=N)n(CC4CCCO4)c3nc12` (centres undefined) gave PDI turbidity inactive, Rin1-Abl PPI inh inactive, ERAP1 inh inactive, CAL PDZ FP-1 inactive, ERp5 block inactive and CAL PDZ FP-2 inactive.
Screening Cc1ccc(S(=O)(=O)N2CCC(C(=O)OCC(=O)Nc3cc(S(C)(=O)=O)ccc3Cl)CC2)cc1C returned PDI turbidity inactive, Rin1-Abl PPI inh inactive, ERAP1 inh inactive, CAL PDZ FP-1 40, ERp5 block inactive and CAL PDZ FP-2 inactive.
Screening O=C(N/N=C/c1ccc(O)cc1)Nc1cccc2nsnc12 returned PDI turbidity inactive, Rin1-Abl PPI inh inactive, ERAP1 inh inactive, CAL PDZ FP-1 31.5, ERp5 block inactive and CAL PDZ FP-2 inactive.
For N#CC1=C(N)Oc2n[nH]c(-c3cccnc3)c2C1c1ccc([N+](=O)[O-])o1 (centres undefined) the results were PDI turbidity inactive, Rin1-Abl PPI inh inactive, ERAP1 inh inactive, CAL PDZ FP-1 51, ERp5 block inactive and CAL PDZ FP-2 inactive.
`N#CC1=C(N)Oc2n[nH]c(-c3ccccc3)c2C1c1cccnc1` (centres undefined) gave PDI turbidity inactive, Rin1-Abl PPI inh inactive, CAL PDZ FP-1 inactive and CAL PDZ FP-2 inactive.
O=C(C[C@H]1CC[C@@H](NC(=O)CN2CCOCC2)[C@@H](CO)O1)NCCc1ccncc1 was read as ERAP1 inh inactive and ERp5 block inactive.
COc1cc(/C=N/NC(=O)CSc2ccccn2)ccc1O was read as PDI turbidity inactive, Rin1-Abl PPI inh inactive, ERAP1 inh inactive, CAL PDZ FP-1 44, ERp5 block inactive and CAL PDZ FP-2 inactive.
For C[C@@H]1CN([C@@H](C)CO)C(=O)c2cc(NC(=O)CCN3CCOCC3)ccc2O[C@H]1CN(C)Cc1ccc(C(=O)Nc2ccccc2N)cc1 the results were ERAP1 inh inactive and ERp5 block inactive.
Screening CCCC#Cc1ccc([C@H]2[C@@H](C#N)N(C(=O)C3CC3)[C@H]2CO)cc1 returned ERAP1 inh inactive and ERp5 block inactive.
`CN(C(=O)COc1ccc(Cl)cc1Br)C1CCCCC1` gave PDI turbidity inactive, Rin1-Abl PPI inh inactive, ERAP1 inh inactive, CAL PDZ FP-1 71, ERp5 block inactive and CAL PDZ FP-2 inactive.
`C[C@@H]1CN([C@@H](C)CO)C(=O)c2cccc(NS(=O)(=O)c3cccs3)c2O[C@H]1CN(C)Cc1ccccc1` gave ERAP1 inh inactive and ERp5 block inactive.
Screening COc1cccc(OC)c1C(=O)NNC(=O)c1ccc(F)cc1 returned PDI turbidity inactive, Rin1-Abl PPI inh inactive, ERAP1 inh inactive, CAL PDZ FP-1 68.0, ERp5 block inactive and CAL PDZ FP-2 inactive.
Screening COc1ccc(NC(=S)NC(=O)C2CCCCC2)cc1 returned PDI turbidity inactive, Rin1-Abl PPI inh inactive, ERAP1 inh inactive, CAL PDZ FP-1 inactive, ERp5 block inactive and CAL PDZ FP-2 inactive.
`CCCN(C)C[C@H]1OCCCC[C@@H](C)Oc2ccc(NC(=O)Nc3ccc(F)cc3)cc2C(=O)N([C@H](C)CO)C[C@@H]1C` gave ERAP1 inh inactive and ERp5 block inactive.
COc1ccc(N(C)S(=O)(=O)c2cccc(C(=O)N3CCN(c4ccccc4)CC3)c2)cc1 was read as PDI turbidity inactive, Rin1-Abl PPI inh inactive, ERAP1 inh inactive, CAL PDZ FP-1 inactive, ERp5 block inactive and CAL PDZ FP-2 inactive.
Screening COc1ccc(Nc2nc3ccccc3n3cnnc23)cc1 returned PDI turbidity inactive, Rin1-Abl PPI inh inactive, CAL PDZ FP-1 60.2 and CAL PDZ FP-2 inactive.
For Cc1oc2c(c(C)cc3oc(=O)c(CC(=O)N[C@H](C(=O)O)C(C)C)c(C)c32)c1C the results were PDI turbidity inactive, Rin1-Abl PPI inh inactive, ERAP1 inh 35.0, CAL PDZ FP-1 inactive, ERp5 block inactive and CAL PDZ FP-2 inactive.
O=C(Nc1nccs1)c1ccc2ccccc2n1 was read as PDI turbidity inactive, Rin1-Abl PPI inh inactive, ERAP1 inh inactive, CAL PDZ FP-1 34.6, ERp5 block inactive and CAL PDZ FP-2 inactive.
`CC(C)c1ccc(NC2CCCN(C(=O)c3ccnn3C)C2)cc1` (centres undefined) gave PDI turbidity inactive, Rin1-Abl PPI inh inactive, ERAP1 inh inactive, CAL PDZ FP-1 55.3, ERp5 block inactive and CAL PDZ FP-2 inactive.
`CC(C)=C1C(=O)NN(c2cccc(Cl)c2)C1=O` gave PDI turbidity inactive, Rin1-Abl PPI inh inactive, ERAP1 inh inactive, CAL PDZ FP-1 74, ERp5 block inactive and CAL PDZ FP-2 inactive.
CCN(CCn1cccn1)C(=O)c1cc(COc2ccc(F)c(F)c2)on1 was read as PDI turbidity inactive, Rin1-Abl PPI inh inactive, ERAP1 inh inactive, CAL PDZ FP-1 56.8, ERp5 block inactive and CAL PDZ FP-2 inactive.
